Test results as given in ChEMBL document CHEMBL4130456 (ACS Med Chem Lett, 2017).
Activity calls are given as the source filed them. No cut-off for these calls is given here.

Columns and labels:
[1] = target: Phosphatidylinositol 4,5-bisphosphate 3-kinase catalytic subunit gamma isoform (Mus musculus, UniProt Q9JHG7); assay: Inhibition of PI3Kgamma in C57/Bl6 mouse BMMC assessed as reduction in adenosine stimulated ATK phosphorylation at ser473 residue pretreated for 30 mins followed by adenosine addition measured after 3 minutes; assay type: cell-based
[2] = target: Phosphatidylinositol 3-kinase catalytic subunit type 3 (Homo sapiens, UniProt Q8NEB9); assay: Inhibition of Vps34 (unknown origin) using phosphatidyl inositol/n-Octyl-glucoside as substrate measured after 30 mins by KinaseGlo assay
[3] = target: T1, Phosphatidylinositol 4,5-bisphosphate 3-kinase catalytic subunit alpha isoform (Homo sapiens, UniProt P42336); assay: Inhibition of recombinant PI3Kalpha (unknown origin) using phosphatidyl inositol/n-Octyl-glucoside as substrate measured after 30 mins by KinaseGlo assay
[4] = target: Phosphatidylinositol 4,5-bisphosphate 3-kinase catalytic subunit gamma isoform (Homo sapiens, UniProt P48736); assay: Inhibition of PI3Kgamma (unknown origin) using phosphatidyl inositol as substrate measured after 30 mins by Alexa Fluor647-labelled ADP tracer based TR-FRET assay
[5] = target: T1, Phosphatidylinositol 4,5-bisphosphate 3-kinase catalytic subunit alpha isoform; assay: Inhibition of recombinant human myristoylated PI3Kalpha catalytic domain expressed in Rat1 cells assessed as reduction in Akt phosphorylation at […] residue after 1 hr by alpha screen Surefire assay; assay type: cell-based
[6] = Inhibition of PI3Kdelta in 50% rat blood assessed as reduction in anti-IgM stimulated CD86 expression pretreated for 1 hr followed by anti-IgM stimulation after 24 hrs by flow cytometric analysis
Method in brief: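 Rat 50% whole blood; B cells stimulated with anti-IgM/IL-4; readouts pAKT or CD86.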

[7] = target: 3',5'-cyclic-AMP phosphodiesterase 4D (Homo sapiens, UniProt Q08499); assay: Inhibition of recombinant human PDE4D
[8] = target: 5-hydroxytryptamine receptor 2B (Homo sapiens, UniProt P41595); assay: Inhibition of 5-HT2B (unknown origin) by calcium flux assay; assay type: functional
Method in brief: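 Part of a 50-target safety panel covering GPCRs, ion channels and transporters.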

[9] = Clearance in Sprague-Dawley rat at 1 mg/kg, iv by RP-HPLC analysis; assay type: ADME, organism-based; conditions: in vivo
[10] = Terminal half life in Sprague-Dawley rat at 1 mg/kg, iv by RP-HPLC analysis; assay type: ADME, organism-based; conditions: in vivo, read-out: beta t1/2 (converted)
Rattus norvegicus [11] = assay: Dose normalized AUC in Sprague-Dawley rat at 1 mg/kg, iv by RP-HPLC analysis; assay type: ADME, organism-based; conditions: in vivo
Method in brief: (§1)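 Single-dose PK in naive animals, with the compound given as the crystalline free base. Plasma exposure was expressed as AUC normalised to dose.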

[12] = Oral bioavailability in Sprague-Dawley rat at 3 mg/kg by RP-HPLC analysis; assay type: ADME, organism-based; conditions: in vivo
Rattus norvegicus [13] = assay: Dose normalized Cmax in Sprague-Dawley rat at 3 mg/kg, po by RP-HPLC analysis; assay type: ADME, organism-based; conditions: in vivo
[14] = Oral bioavailability in Sprague-Dawley rat at 30 mg/kg by RP-HPLC analysis; assay type: ADME, organism-based; conditions: in vivo
Rattus norvegicus [15] = assay: Dose normalized Cmax in Sprague-Dawley rat at 30 mg/kg, po by RP-HPLC analysis; assay type: ADME, organism-based; conditions: in vivo
[16] = Oral bioavailability in Beagle dog at 0.3 mg/kg by RP-HPLC analysis; assay type: ADME, organism-based, Canis lupus familiaris; conditions: in vivo
[17] = Tmax in Beagle dog at 0.3 mg/kg, po by RP-HPLC analysis; assay type: ADME, organism-based, Canis lupus familiaris; conditions: in vivo
[18] = Clearance in cynomolgus monkey at 0.1 mg/kg, iv by RP-HPLC analysis; assay type: ADME, organism-based, Macaca fascicularis; conditions: in vivo
[19] = Terminal half life in cynomolgus monkey at 0.1 mg/kg, iv by RP-HPLC analysis; assay type: ADME, organism-based, Macaca fascicularis; conditions: in vivo, read-out: beta t1/2 (converted)
Cynomolgus monkey [20] = assay: Dose normalized AUC in cynomolgus monkey at 0.1 mg/kg, iv by RP-HPLC analysis; assay type: ADME, organism-based, Macaca fascicularis; conditions: in vivo
Cynomolgus monkey [21] = assay: Dose normalized AUC in cynomolgus monkey at 0.3 mg/kg, po by RP-HPLC analysis; assay type: ADME, organism-based, Macaca fascicularis; conditions: in vivo; method in brief: as §1
[22] = Oral bioavailability in cynomolgus monkey at 0.3 mg/kg by RP-HPLC analysis; assay type: ADME, organism-based, Macaca fascicularis; conditions: in vivo
[23] = Tmax in cynomolgus monkey at 0.3 mg/kg, po by RP-HPLC analysis; assay type: ADME, organism-based, Macaca fascicularis; conditions: in vivo
[24] = Protein binding in dog plasma; assay type: ADME, cell-free, Canis lupus familiaris; conditions: read-out: PPB
Rattus norvegicus [25] = assay: Ex-vivo inhibition of PI3Kdelta in po dosed Lewis rat assessed as reduction in anti-IgM/IL4-induced AKT phosphorylation at ser473 residue in whole blood pretreated up to 24 hrs followed by anti-IgM/IL4 stimulation after 10 mins by flow cytometric analysis; assay type: functional, organism-based
Rattus norvegicus [26] = assay: In-vivo inhibition of PI3Kdelta in sheep RBC-sensitized OFA-rat assessed as reduction in antigen-specific antibody response to SRBC by measuring plaque formation at 3 mg/kg, po bid treated for 4 days starting from day 1 of immunization by microscopic method relative to control; assay type: functional
Rattus norvegicus [27] = assay: In-vivo inhibition of PI3Kdelta in sheep RBC-sensitized OFA-rat assessed as reduction in antigen-specific antibody response to SRBC by measuring plaque formation at 10 mg/kg, po bid treated for 4 days starting from day 1 of immunization by microscopic method relative to control; assay type: functional
Rattus norvegicus [28] = assay: Antiarthritic activity in Lewis rat type-2 collagen-induced arthritis model assessed as reduction in joint erosion at 3 to 10 mg/kg, po bid administered prior to disease onset for 19 days starting from 5 days post type-2 collagen-induction measured post last dose by giemsa/safranin O staining based histopathological analysis; assay type: functional, organism-based
Method in brief: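 Rat collagen-induced arthritis, prophylactic regimen: dosing starts before disease onset, b.i.d. Readouts are anti-rat collagen antibodies, paw swelling, and histology (inflammatory cell infiltration, proteoglycan loss, joint erosion).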

Rattus norvegicus [29] = assay: Antiarthritic activity in Lewis rat type-2 collagen-induced arthritis model assessed as reduction in paw swelling at 10 mg/kg, po bid administered after disease onset for 40 days starting from 14 days post type-2 collagen-induction measured 3 times a week up to 41 days; assay type: functional, organism-based
Method in brief: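 Rat collagen-induced arthritis, therapeutic regimen: dosing begins once marked paw swelling is present, 10 mg/kg b.i.d.; readout is paw swelling.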

Mus musculus = assay: Antiinflammatory activity in po dosed C57BL/6J mouse ozone-induced lung inflammation model assessed as reduction in macrophage numbers in bronchoalveolar lavage pretreated for 1 hr followed by ozone exposure for 4 hrs and subsequent redosing measured after 24 hrs by Diff-quick staining based assay; assay type: functional
Method in brief: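 Mouse ozone-induced lung inflammation. Inflammatory cells are counted in bronchoalveolar lavage (neutrophils, macrophages) across several doses. ED50 is derived from the dose–response.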

[30] = Intrinsic clearance in rat liver microsomes assessed per mg protein; assay type: ADME, microsome; conditions: read-out: CLH

T1 sequence (P42336 whole entry, canonical isoform): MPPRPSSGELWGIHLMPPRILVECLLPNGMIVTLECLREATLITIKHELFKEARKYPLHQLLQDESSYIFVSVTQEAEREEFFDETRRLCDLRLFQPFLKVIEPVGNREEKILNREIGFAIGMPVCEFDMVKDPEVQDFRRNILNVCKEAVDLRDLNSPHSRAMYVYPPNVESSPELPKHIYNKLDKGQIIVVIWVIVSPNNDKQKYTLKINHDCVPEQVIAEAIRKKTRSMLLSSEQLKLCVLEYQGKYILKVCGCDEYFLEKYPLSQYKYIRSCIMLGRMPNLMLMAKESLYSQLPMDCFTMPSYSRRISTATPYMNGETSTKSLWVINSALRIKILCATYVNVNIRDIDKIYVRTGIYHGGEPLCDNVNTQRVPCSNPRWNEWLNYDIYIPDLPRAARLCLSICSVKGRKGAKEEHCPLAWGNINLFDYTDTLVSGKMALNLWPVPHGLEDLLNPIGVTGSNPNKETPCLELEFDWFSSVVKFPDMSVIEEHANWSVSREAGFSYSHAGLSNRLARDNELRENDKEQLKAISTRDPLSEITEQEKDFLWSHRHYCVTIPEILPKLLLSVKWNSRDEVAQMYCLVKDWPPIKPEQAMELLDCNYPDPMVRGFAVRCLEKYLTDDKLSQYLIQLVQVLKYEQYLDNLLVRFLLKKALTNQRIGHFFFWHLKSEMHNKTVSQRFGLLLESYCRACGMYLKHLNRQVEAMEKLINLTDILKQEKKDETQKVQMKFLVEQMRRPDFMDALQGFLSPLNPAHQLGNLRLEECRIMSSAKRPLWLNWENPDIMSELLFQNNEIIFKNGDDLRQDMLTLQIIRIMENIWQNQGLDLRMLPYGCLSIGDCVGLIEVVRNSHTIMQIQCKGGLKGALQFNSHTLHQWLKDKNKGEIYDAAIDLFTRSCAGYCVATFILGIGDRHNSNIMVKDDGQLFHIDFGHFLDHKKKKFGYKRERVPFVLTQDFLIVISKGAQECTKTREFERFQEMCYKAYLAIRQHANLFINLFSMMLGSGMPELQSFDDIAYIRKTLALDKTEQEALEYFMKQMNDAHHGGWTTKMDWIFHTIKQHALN
Sequence of Phosphatidylinositol 4,5-bisphosphate 3-kinase catalytic subunit gamma isoform (Mus musculus, UniProt Q9JHG7) (Q9JHG7 whole entry, canonical isoform): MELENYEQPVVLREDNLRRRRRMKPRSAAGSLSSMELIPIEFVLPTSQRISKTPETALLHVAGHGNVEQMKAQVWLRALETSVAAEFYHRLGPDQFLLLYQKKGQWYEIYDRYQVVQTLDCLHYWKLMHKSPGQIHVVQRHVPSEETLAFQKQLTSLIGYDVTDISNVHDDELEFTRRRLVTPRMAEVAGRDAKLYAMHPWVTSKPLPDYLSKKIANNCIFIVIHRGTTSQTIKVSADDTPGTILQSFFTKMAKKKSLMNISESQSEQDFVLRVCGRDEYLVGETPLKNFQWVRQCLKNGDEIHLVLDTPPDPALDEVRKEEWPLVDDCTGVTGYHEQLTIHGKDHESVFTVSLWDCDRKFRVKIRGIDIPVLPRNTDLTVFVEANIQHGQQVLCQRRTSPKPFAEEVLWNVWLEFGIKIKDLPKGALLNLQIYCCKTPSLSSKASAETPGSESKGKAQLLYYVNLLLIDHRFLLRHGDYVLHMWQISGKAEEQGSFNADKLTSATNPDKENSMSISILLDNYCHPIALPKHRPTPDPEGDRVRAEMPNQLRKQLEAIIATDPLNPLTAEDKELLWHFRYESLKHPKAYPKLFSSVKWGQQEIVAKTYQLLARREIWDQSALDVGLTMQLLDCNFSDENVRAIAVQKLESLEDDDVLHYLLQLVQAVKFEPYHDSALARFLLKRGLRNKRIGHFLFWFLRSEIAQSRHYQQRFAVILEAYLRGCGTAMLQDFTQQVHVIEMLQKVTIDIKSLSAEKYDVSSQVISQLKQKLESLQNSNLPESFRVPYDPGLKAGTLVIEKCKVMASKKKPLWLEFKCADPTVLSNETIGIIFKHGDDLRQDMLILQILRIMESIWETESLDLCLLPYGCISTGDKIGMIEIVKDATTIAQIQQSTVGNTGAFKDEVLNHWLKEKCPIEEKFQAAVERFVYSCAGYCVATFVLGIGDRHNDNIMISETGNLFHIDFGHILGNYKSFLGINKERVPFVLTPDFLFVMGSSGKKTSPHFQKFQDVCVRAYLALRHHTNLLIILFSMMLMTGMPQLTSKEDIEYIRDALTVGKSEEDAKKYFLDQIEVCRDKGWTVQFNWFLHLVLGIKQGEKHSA
Sequence of 3',5'-cyclic-AMP phosphodiesterase 4D (Q08499 whole entry): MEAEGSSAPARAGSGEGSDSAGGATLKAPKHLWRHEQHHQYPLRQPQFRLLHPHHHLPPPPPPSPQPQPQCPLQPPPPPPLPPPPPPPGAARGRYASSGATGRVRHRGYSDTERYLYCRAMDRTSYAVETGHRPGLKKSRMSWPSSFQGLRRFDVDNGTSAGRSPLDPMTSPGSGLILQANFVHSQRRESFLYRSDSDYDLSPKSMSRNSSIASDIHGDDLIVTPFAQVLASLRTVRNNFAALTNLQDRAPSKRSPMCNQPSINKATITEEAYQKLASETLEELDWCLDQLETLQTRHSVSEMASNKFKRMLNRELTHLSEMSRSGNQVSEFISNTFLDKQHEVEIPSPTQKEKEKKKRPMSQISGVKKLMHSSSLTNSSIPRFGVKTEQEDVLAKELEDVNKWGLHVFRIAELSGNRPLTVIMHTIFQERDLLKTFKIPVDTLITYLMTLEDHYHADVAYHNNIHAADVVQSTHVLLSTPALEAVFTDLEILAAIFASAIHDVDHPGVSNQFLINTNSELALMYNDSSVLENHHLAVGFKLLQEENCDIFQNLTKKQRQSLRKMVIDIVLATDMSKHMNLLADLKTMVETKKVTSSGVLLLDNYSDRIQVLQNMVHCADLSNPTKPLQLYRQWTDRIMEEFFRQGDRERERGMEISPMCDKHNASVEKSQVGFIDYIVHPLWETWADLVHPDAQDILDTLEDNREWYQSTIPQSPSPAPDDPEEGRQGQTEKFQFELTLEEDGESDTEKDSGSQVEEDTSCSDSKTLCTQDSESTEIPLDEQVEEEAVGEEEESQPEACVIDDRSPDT
Sequence of Phosphatidylinositol 4,5-bisphosphate 3-kinase catalytic subunit gamma isoform (Homo sapiens, UniProt P48736) (P48736 whole entry, the tested form may be a part, canonical isoform): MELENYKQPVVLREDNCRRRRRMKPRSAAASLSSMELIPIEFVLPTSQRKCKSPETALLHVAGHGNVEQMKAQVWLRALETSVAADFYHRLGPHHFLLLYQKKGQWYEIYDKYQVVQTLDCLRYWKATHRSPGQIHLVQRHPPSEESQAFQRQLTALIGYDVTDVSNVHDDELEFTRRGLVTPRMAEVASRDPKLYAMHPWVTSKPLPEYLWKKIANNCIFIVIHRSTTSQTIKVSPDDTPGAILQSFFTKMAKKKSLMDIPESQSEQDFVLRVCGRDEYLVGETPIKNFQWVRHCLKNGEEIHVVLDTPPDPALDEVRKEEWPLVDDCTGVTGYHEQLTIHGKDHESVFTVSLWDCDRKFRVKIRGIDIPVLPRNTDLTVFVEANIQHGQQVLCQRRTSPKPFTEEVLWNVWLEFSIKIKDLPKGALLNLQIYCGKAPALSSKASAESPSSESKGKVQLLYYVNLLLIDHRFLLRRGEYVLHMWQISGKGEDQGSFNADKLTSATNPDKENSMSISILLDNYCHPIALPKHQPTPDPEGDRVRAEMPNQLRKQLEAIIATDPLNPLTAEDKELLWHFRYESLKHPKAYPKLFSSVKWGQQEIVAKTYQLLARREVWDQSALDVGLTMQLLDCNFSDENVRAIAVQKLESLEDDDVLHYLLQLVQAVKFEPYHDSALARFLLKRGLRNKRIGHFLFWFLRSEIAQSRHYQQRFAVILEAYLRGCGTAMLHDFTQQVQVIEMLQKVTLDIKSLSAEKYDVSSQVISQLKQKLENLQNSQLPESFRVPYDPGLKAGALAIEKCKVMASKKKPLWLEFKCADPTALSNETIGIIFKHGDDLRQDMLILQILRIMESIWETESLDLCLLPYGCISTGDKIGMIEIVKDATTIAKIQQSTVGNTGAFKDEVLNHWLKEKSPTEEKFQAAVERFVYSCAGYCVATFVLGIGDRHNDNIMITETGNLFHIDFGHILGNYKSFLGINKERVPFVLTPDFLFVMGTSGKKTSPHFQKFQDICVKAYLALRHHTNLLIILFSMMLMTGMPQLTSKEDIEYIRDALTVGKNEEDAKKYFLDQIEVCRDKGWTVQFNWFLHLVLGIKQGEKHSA
Sequence of Phosphatidylinositol 3-kinase catalytic subunit type 3 (Q8NEB9 whole entry, canonical isoform): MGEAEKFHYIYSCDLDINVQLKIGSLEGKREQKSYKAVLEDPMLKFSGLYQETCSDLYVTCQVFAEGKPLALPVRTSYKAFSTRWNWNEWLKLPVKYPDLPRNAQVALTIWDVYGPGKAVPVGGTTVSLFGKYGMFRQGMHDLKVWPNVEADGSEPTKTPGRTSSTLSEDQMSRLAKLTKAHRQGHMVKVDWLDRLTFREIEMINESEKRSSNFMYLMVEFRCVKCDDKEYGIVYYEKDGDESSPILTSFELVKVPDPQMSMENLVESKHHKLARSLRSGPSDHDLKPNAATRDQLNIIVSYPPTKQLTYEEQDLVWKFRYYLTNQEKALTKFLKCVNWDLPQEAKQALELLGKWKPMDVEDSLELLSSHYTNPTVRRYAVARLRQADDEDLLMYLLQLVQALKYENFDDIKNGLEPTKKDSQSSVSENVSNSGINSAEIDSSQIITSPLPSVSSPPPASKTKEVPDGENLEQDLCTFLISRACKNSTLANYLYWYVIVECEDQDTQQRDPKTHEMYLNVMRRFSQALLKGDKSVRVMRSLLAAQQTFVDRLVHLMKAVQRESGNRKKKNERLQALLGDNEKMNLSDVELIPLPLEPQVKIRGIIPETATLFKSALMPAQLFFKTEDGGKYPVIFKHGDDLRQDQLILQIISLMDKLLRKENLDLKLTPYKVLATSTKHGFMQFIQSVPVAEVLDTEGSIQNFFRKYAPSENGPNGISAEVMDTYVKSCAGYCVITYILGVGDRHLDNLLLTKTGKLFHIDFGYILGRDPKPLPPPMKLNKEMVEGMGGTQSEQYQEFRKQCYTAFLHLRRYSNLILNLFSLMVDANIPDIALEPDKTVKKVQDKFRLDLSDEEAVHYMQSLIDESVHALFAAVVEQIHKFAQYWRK

CCC(=O)N1CC[C@H](Nc2ncnc3c2CN(c2cnc(OC)c(C(F)(F)F)c2)CC3)C1 [LENIOLISIB]
IC50 [1]: 7800 nM
IC50 [2]: > 9100 nM
IC50 [3]: 244 nM
IC50 [4]: 2230 nM
IC50 [5]: 1670 nM
IC50 [6]: 99 nM
IC50 [7]: 4700 nM
IC50 [8]: 7700 nM
clearance [9]: 28 mL/min/kg
half-life [10]: 108 min
AUC/dose (Rattus norvegicus [11]): 1355 nM·h
bioavailability [12]: 86%
Cmax/dose (Rattus norvegicus [13]): 391 nM
bioavailability [14]: > 100%
Cmax/dose (Rattus norvegicus [15]): 334 nM
bioavailability [16]: 58%
Tmax [17]: 42 min
clearance [18]: 17 mL/min/kg
half-life [19]: 42 min
AUC/dose (Cynomolgus monkey [20]): 2250 nM·h
AUC/dose (Cynomolgus monkey [21]): 297 nM·h
bioavailability [22]: 13%
Tmax [23]: < 30 min
fraction unbound [24]: < 0.01
fEC50 (Rattus norvegicus [25]): 5 nM
EC50 (Rattus norvegicus [25]; Rattus norvegicus, Lewis): 83 nM
inhibition in vivo at 3 mg/kg (Rattus norvegicus [26]): 54%
inhibition in vivo at 10 mg/kg (Rattus norvegicus [27]): 73%
Activity (Rattus norvegicus [28]): Active
Activity (Rattus norvegicus [29]): Active
Activity (Mus musculus): Dose-dependent effect
ED50 (Mus musculus): 40 mg/kg
microsomal CLint [30]: 55 µL/min/mg
